From ChEMBL document CHEMBL1134275, “New pyridoquinoline derivatives as potential inhibitors of the fluoroquinolone efflux pump in resistant Enterobacter aerogenes strains” (2001)

Tests used:
Type in all cases: functional
[1] = test system: Klebsiella aerogenes; assay: Inhibitory activity against p9- (derivative of ATCC )13048 strain(Enterobacter aerogenes) in the presence of ciprofloxacin and fluoroquinolone at 16 ug/mL
Procedure, shortened: (§1)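 Checkerboard microtitration MIC with fluoroquinolone plus test compound against E. aerogenes ATCC 13048 or its p9 derivative carrying plasmid-borne E. coli marA. Bacteria were grown in Luria-Bertani or Mueller-Hinton broth at 37 °C, with 15 µg/mL tetracycline for p9. Wells were inoculated at 10^5 cells/mL and growth was scored visually after 18 h at 37 °C. Values are means of two independent experiments.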

[2] = test system: Klebsiella aerogenes; assay: Inhibitory activity against p9- (derivative of ATCC )13048 strain(Enterobacter aerogenes) in the presence of Norfloxacin and fluoroquinolone at 16 ug/mL; procedure, shortened: as §1
[3] = test system: Klebsiella aerogenes; assay: Inhibitory activity against ATCC 13048 strain(Enterobacter aerogenes) in the presence of ciprofloxacin fluoroquinolone at 16 ug/mL; procedure, shortened: as §1
[4] = test system: Klebsiella aerogenes; assay: Inhibitory activity against ATCC 13048 strain(Enterobacter aerogenes) in the presence of Norfloxacin and fluoroquinolone at 16 ug/mL; procedure, shortened: as §1
[5] = test system: Klebsiella aerogenes; assay: Inhibitory activity against Enterobacter aerogenes-3 strain in the presence of Norfloxacin and fluoroquinolone at 128 ug/mL
Procedure, shortened: (§2)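 Compound ranged 8–128 µg/mL, combined with norfloxacin at 16–128 µg/mL or ciprofloxacin at 4–64 µg/mL (final). Cells were grown in LB or MH broth at 37 °C and wells inoculated at 10^5 cells/mL. After 18 h at 37 °C growth was read visually. Values are means of two independent experiments.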

[6] = test system: Klebsiella aerogenes; assay: Inhibitory activity against Enterobacter aerogenes-3 istrainn the presence of ciprofloxacin and fluoroquinolone at 128 ug/mL; procedure, shortened: as §2
[7] = test system: Klebsiella aerogenes; assay: Inhibitory activity against p9- (derivative of ATCC )13048 strain(Enterobacter aerogenes) in the presence of Norfloxacin and luoroquinolone at 16 ug/mL; procedure, shortened: as §1
[8] = test system: Klebsiella aerogenes; assay: Inhibitory activity against Enterobacter aerogenes-3 istrainn the presence of ciprofloxacin and fluoroquinolone at 64 ug/mL; procedure, shortened: as §2
[9] = test system: Klebsiella aerogenes; assay: Inhibitory activity against ATCC 13048 strain(Enterobacter aerogenes) in the presence of ciprofloxacin fluoroquinolone at 32 ug/mL; procedure, shortened: as §1
[10] = test system: Klebsiella aerogenes; assay: Inhibitory activity against Enterobacter aerogenes-3 strain in the presence of Norfloxacin and fluoroquinolone at 64 ug/mL; procedure, shortened: as §2
[11] = test system: Klebsiella aerogenes; assay: Inhibitory activity against ATCC 13048 strain(Enterobacter aerogenes) in the presence of Norfloxacin and fluoroquinolone at 32 ug/mL; procedure, shortened: as §1
[12] = test system: Klebsiella aerogenes; assay: Inhibitory activity against ATCC 13048 strain(Enterobacter aerogenes) in the presence of Norfloxacin and fluoroquinolone at a concentration of 16 ug/mL; procedure, shortened: as §1

Row | Compound | MIC [1] [µg/mL] | MIC [2] [µg/mL] | MIC [3] [µg/mL] | MIC [4] [µg/mL] | MIC [5] [µg/mL] | MIC [6] [µg/mL] | MIC [7] [µg/mL] | MIC [8] [µg/mL] | MIC [9] [µg/mL] | MIC [10] [µg/mL] | MIC [11] [µg/mL] | MIC [12] [µg/mL]
1 | Cc1cc(OCCN2CCOCC2)c2cc3c(OCCN4CCOCC4)cc(C)nc3c(C)c2n1 | 0.5 | 2 | 0.025 | 0.05 |  |  |  |  |  |  |  | 
2 | Cc1cc(OCCN2CCCCC2)c2cc3c(OCCN4CCCCC4)cc(C)nc3c(C)c2n1 | 0.25 | 1 | 0.025 | 0.1 | 128 | 32 |  |  |  |  |  | 
3 | Cc1cc(OCCCN(C)C)c2cc3c(OCCCN(C)C)cc(C)nc3c(C)c2n1 | 0.05 | 1 | 0.025 | 0.05 | 128 | 32 |  |  |  |  |  | 
4 | Cc1cc(OCCN(C(C)C)C(C)C)c2cc3c(OCCN(C(C)C)C(C)C)cc(C)nc3c(C)c2n1 | 0.5 |  | 0.05 | 0.05 |  |  | 2 |  |  |  |  | 
5 | CCn1cc(C(=O)O)c(=O)c2cc(F)c(N3CCNCC3)cc21 [NORFLOXACIN] |  | 128 |  | 0.05 |  |  |  |  |  |  |  | 
6 | O=C(O)c1cn(C2CC2)c2cc(N3CCNCC3)c(F)cc2c1=O [CIPROFLOXACIN] |  | 32 | 0.5 | 0.025 |  |  |  |  |  |  |  | 
7 | Cc1cc(OCCN(C)C)c2cc3c(OCCN(C)C)cc(C)nc3c(C)c2n1 | 0.25 | 1 | 0.025 |  |  |  |  |  |  |  |  | 0.1

Further lines, results first:

Row | MIC [1] [µg/mL] | MIC [2] [µg/mL] | MIC [3] [µg/mL] | MIC [4] [µg/mL] | MIC [5] [µg/mL] | MIC [6] [µg/mL] | MIC [7] [µg/mL] | MIC [8] [µg/mL] | MIC [9] [µg/mL] | MIC [10] [µg/mL] | MIC [11] [µg/mL] | MIC [12] [µg/mL] | Compound
8 | 0.5 | 1 | 0.025 | 0.05 |  |  |  |  |  |  |  |  | CCN(CC)CCSc1cc(C)nc2c(C)c3nc(C)cc(SCCN(CC)CC)c3cc12
9 | 0.1 | 0.5 | 0.025 | 0.025 |  |  |  |  |  |  |  |  | Cc1cc(SCCn2cccc2)c2cc3c(SCCn4cccc4)cc(C)nc3c(C)c2n1
10 | 0.25 | 0.25 | 0.025 | 0.05 | 16 | 4 |  | 8 | 0.1 | 64 | 0.25 |  | Cc1cc(SCCN(C)C)c2cc3c(SCCN(C)C)cc(C)nc3c(C)c2n1
11 | 0.5 | 2 | 0.025 | 0.05 |  |  |  |  |  |  |  |  | Cc1cc(SCCN2CCCCC2)c2cc3c(SCCN4CCCCC4)cc(C)nc3c(C)c2n1
